Hits are enriched below; roughly 4.6% of the tested compounds scored in any of these assays.
UCH37 inh: blocks the human deubiquitinase UCH37; purified proteasome/UCH37, Ub-AMC cleavage fluorescence; inhibition, % (test concentration not listed); 0.33% of 330,000 active; AID 588478;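 active = mean inhibition over replicate wells above about 20%, limit read from the data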;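 also: 0% = compound-free wells with enzyme and 100% = wells lacking proteasome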
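Schedule: 30 min plus 25 min, room temperature / Material: human UCH37 within purified proteasomes / Technique: AMC fluorescence intensity at 355/460 nm / Buffer or medium: pH 7.4 Tris-HCl (50 mM) with ovalbumin, ATP-MgCl2, DTT / Controls: wells without proteasome as full block, compound-free enzyme plus substrate as uninhibited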
HDAC3 inhib: blocks human histone deacetylase 3; O15379; recombinant HDAC3, fluorogenic peptide/trypsin coupled, fluorescence; inhibition, % at 8.3 µM; 0.15% of 320,000 active; AID 2718; in the data active = inhibition above about 26%, passing the limit was not always enough; inconclusive = no clear call, values can overlap the other calls
Target sequence (O15379 whole entry, looked up): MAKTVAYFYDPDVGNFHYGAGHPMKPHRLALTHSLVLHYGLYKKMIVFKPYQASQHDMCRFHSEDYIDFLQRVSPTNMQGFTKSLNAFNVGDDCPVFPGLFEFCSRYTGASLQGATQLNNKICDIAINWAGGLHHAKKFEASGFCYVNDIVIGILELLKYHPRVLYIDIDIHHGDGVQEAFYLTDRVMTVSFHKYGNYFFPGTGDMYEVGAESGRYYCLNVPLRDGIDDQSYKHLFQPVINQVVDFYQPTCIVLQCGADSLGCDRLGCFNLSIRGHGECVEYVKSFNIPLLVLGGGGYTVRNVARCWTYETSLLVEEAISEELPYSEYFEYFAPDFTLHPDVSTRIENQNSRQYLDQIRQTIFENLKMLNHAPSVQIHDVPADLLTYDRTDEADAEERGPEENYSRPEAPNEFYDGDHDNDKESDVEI
Rtt109 Vps75: inhibitors of Candida albicans Rtt109/Vps75 histone acetyltransferase; 0.16% of 330,000 active; Q5AAJ8; inhibition, % at 34.9 µM; purified Rtt109/Vps75, ThioGlo CoA-SH fluorescence, 4 h; AID 540336;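 active = inhibition of at least 50% in every replicate; inconclusive = best replicate reaches 50% inhibition but some replicates fall short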
PfM18AAP inh: blocks P. falciparum M18 aspartyl aminopeptidase; recombinant PfM18AAP, H-Glu-NHMec fluorogenic cleavage; inhibition, % at 7.35 µM; 1.2% of 290,000 active;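 active = inhibition above the campaign mean inhibition over all tested compounds plus 3 SD, cut at about 28% in these data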;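 also: 0% = plate median of test compound wells and 100% = 2 mM ZnCl2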
FAS-TE inh: inhibitors of human fatty acid synthase thioesterase domain; P49327; recombinant FAS-TE, OMFH fluorogenic substrate, fluorescence endpoint; inhibition, % at 15 µM; 0.67% of 360,000 active;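 active = compounds whose normalised, plate-corrected inhibition of enzyme fluorescence in the single-dose primary screen is 50% or more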;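 also: 0% = DMSO with enzyme and 100% = substrate without enzyme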
ALR inh: human ALR oxidase inhibition via reduced H2O2; inhibition, % (concentration not given with the values); P55789; purified ALR, DTT oxidation, H2O2 HRP-luminol luminescence; 3.8% of 290,000 active;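 active = mean replicate inhibition above about 79%, with every replicate also reaching it, limit read from the data; inconclusive = only one of the two criteria met; inactive = mean below limit and not every replicate reaching it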
* hit, by the source's call; ? = inconclusive; / = no result shown.

SMILES	UCH37 inh	HDAC3 inhib	Rtt109 Vps75	PfM18AAP inh	FAS-TE inh	ALR inh
C/C(=N\Nc1ncc(Cl)cc1Cl)c1ccc2c(c1)OCO2	/	-2.9	8.5	0.1	4.6	-0.2
Cc1nc(N=CN(C)C)sc1C(=O)Nc1ccccc1	12.7	/	/	/	/	/
COc1ccc(Nc2nc(NCc3ccco3)nc(NN=Cc3ccc(O)cc3)n2)cc1	4.5	/	/	/	/	/
COc1cc2c(cc1OC)-c1cc(Nc3ccc(N(C)C)cc3)nc(=O)n1CC2	1.0	-1.5	7.8	2.2	2.2	99.2*
CC(N=C1CC(C)(C)CC(=O)/C1=C(\O)CCCN1C(=O)c2ccccc2C1=O)C(=O)O (centres undefined)	1.5	/	/	/	/	/
COc1cccc(C=NNC(=O)CC(=O)NCCc2ccccc2)c1OC	-9.1	/	/	/	/	/
O=C(N1CCCCC1)N1CCN(c2ccc(Cl)cc2)CC1	5.0	-2.3	-8.3	-12.9	-0.6	98.3*
NC(=O)CSc1nnc2sc3ccccc3n12	24.4*	-1.9	0.8	-4.6	-4.9	-14.4
S=C(Nc1cccnc1)N1CCc2ccccc21	3.6	0.6	-14.8	2.2	-8.3	16.1
CCOc1ccc(-c2nc(CS(=O)(=O)CC(=O)NCc3ccc(F)cc3)c(C)o2)cc1	0.4	-6.7	-1.3	4.0	2.9	24.7
Clc1ccc(/C=C/c2ncc3ccccn23)cc1	-87.0	-2.2	-31.8	0.6	2.9	98.7*
CCCOC(=O)C1=C(C)NC2=C(C(=O)CCC2)C1c1ccc(N(C)C)cc1 (centres undefined)	-0.1	4.5	11.5	3.5	-1.0	90.7*
CCN(CC)CCC(c1ccc(N(C)C)cc1)c1c(O)cc(OC)cc1OC (centres undefined)	0.9	-6.3	3.0	/	-11.3	99.4*
O=C(COc1ccc(C(=O)c2ccccc2)cc1)Nc1ncccc1O	1.4	5.3	-4.3	11.0	-7.5	-19.6
O=C(NN=Cc1cn(Cc2ccccc2)c2ccccc12)c1cc(O)cc(O)c1	-9.1	/	/	/	/	/
O=C(N/N=C/c1cccnc1)c1cccc(N2CCCC2=O)c1	/	-1.4	-5.9	-8.3	-2.8	-10.4
O=C1CSCN1c1ccc(Cl)c(Cl)c1	4.3	-2.7	-2.3	-3.1	-6.3	98.5*
Cc1c(C(=O)NN=Cc2ccc(N3CCOCC3)cc2)nc2ccccn12	-37.4	/	/	/	/	/
CCOc1ccc(Cc2n[nH]c(=S)n2N)cc1	0.6	6.7	-14.0	14.3	-7.8	96.3*
Cc1ccc(S(=O)(=O)Nc2nc(C)cc(NN=Cc3ccc(O)cc3)n2)cc1	6.4	/	/	/	/	/
Cc1ccc(Sc2ccc(S(=O)(=O)Nc3ccc(C(=O)O)cc3)cc2)cc1C	2.4	4.2	2.8	/	-0.9	98.3*
Cc1cc(Oc2ncccc2[N+](=O)[O-])c2cc(Cl)ccc2n1	1.8	-0.6	-6.3	-0.9	7.3	97.2*
COc1ccc2cnnc(SCC(=O)Nc3ccc(C(=O)O)cc3)c2c1OC	/	3.1	1.3	-2.1	-16.1	98.8*
CN(C)c1ccc(CN2CCCC(O)C2)cc1 (centres undefined)	-0.8	-4.3	2.3	4.0	-8.3	97.1*
COc1cc(C(Nc2ccccn2)c2ccc3ccc(C)nc3c2O)cc(OC)c1O (centres undefined)	2.5	7.0	17.1	29.8*	-4.2	-12.7
SMILES	UCH37 inh	HDAC3 inhib	Rtt109 Vps75	PfM18AAP inh	FAS-TE inh	ALR inh
Cc1cc(C=NNC(=O)c2ccccc2F)c(C)n1-c1ccccc1	4.1	/	/	/	/	/
Cn1c(CSCc2ccc(Cl)cc2)n[nH]c1=S	5.0	2.6	3.3	7.2	-4.1	94.4*
c1ccc(CCn2nnnc2CN2CCc3ccccc32)cc1	4.1	6.6	1.7	2.7	5.2	99.4*
COc1ccc(C=Nn2c(-c3cc(C)[nH]n3)n[nH]c2=S)cc1	3.6	/	/	/	/	/
O=C(O)c1ccc(NN=Cc2c[nH]c3ccccc23)cc1	-14.0	/	/	/	/	/
CCOC(=O)/C(=C\c1cn(C)c2ccccc12)[N+](=O)[O-]	2.3	11.1	0.8	-1.5	-6.6	95.5*
CC(=O)N(C)C1=C(N2CCOCC2)C(=O)c2ccccc2C1=O	22.0*	1.2	0.7	4.4	-2.8	-40.3

Screens as filed in PubChem BioAssay.
